Laboratory results as given in ChEMBL document CHEMBL3232894, “Discovery of AMG 925, a FLT3 and CDK4 dual kinase inhibitor with preferential affinity for the activated state of FLT3” (J Med Chem, 2014).
Calls of active or inactive are those of the source. The calls are words filed in the database; no cut-off is given here.

Legend:
[1] = biological target: Cyclin-dependent kinase 4/cyclin D1 (Homo sapiens, UniProt P11802); experiment: Inhibition of CDK4/cyclin D1 (unknown origin) using Rb as substrate after 60 mins by scintillation counting analysis in presence of [r-33P]ATP; type: protein-complex assay
Chain of Cyclin-dependent kinase 4/cyclin D1 (P11802 whole entry, the tested form may be a part): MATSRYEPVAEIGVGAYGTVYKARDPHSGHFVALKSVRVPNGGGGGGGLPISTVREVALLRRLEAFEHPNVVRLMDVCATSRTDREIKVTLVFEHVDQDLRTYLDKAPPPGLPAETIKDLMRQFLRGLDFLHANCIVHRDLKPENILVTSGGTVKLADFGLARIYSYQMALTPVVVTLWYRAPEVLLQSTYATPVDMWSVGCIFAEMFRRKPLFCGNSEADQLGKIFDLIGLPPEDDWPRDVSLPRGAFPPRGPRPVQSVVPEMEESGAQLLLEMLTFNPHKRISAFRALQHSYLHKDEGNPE
Chain of Cyclin-dependent kinase 4/cyclin D1 (P24385 whole entry, further chain, the tested form may be a part): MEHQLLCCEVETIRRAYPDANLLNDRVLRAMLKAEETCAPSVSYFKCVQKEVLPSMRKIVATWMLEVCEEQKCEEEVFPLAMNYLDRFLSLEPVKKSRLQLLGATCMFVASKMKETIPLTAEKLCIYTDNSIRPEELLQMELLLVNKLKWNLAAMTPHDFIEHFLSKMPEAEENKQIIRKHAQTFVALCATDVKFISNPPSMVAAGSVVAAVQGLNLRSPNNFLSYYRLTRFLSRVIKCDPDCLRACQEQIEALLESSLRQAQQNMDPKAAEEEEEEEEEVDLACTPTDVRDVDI

[2] = biological target: T1, Receptor-type tyrosine-protein kinase FLT3 (Homo sapiens, UniProt P36888); experiment: Inhibition of GST-fused human FLT3 cytoplasmic domain (amino acids 564 to 993) using Ulight-JAK1 as substrate after 1 hr by TR-FRET assay
T1 sequence (P36888 whole entry): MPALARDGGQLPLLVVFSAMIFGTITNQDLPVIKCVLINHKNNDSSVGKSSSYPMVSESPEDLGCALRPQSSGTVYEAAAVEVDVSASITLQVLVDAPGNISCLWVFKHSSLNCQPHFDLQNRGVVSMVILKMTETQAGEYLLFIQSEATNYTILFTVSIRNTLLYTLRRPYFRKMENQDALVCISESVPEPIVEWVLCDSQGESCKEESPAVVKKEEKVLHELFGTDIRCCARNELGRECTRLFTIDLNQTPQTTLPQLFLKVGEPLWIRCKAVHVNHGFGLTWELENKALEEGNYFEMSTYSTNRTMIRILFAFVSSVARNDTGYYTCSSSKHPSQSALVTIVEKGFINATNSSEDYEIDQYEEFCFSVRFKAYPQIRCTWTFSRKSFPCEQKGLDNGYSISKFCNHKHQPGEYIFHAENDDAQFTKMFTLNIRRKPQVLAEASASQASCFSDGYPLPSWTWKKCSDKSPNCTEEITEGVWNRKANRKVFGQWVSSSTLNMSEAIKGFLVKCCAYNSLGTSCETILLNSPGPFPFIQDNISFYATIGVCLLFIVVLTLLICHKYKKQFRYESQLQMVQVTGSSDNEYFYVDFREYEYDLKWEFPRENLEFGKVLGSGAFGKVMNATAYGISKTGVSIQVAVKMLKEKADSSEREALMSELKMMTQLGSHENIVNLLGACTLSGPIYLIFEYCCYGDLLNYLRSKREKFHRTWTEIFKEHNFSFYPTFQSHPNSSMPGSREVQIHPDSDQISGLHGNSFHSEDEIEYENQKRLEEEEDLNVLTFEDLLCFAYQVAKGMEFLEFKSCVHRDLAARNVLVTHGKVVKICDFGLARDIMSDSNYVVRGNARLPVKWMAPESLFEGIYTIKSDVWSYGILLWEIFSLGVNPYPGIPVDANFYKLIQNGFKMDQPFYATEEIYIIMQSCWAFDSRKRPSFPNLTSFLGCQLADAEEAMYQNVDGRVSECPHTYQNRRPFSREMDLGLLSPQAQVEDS

[3] = Oral bioavailability in rat; type: ADME, organism-based; conditions: in vivo
Procedure, shortened: (§1)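 Intravenous and oral (gavage, solution) PK in rat, dog and cynomolgus monkey. The rat vehicle for both routes was water/acetate/tween at pH 4, 96/3/1 (v/v/v). Dog and monkey iv doses used 40% PG aqueous solution at pH 2, and their oral doses used 20% captisol aqueous solution.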

[4] = biological target: T2, Receptor-type tyrosine-protein kinase FLT3 (Homo sapiens, UniProt P36888, ITD); experiment: Inhibition of FLT3 ITD mutant in human MOLM13 cells assessed as inhibition of STAT5 phosphorylation at Tyr694 after 24 hrs; type: cell-based, MOLM-13
[5] = biological target: T2, Receptor-type tyrosine-protein kinase FLT3; experiment: Binding affinity to FLT3 ITD mutant (unknown origin)
[6] = biological target: Receptor-type tyrosine-protein kinase FLT3 (Homo sapiens, UniProt P36888, D835H); experiment: Binding affinity to FLT3 D835H mutant (unknown origin)
MOLM-13 [7] = experiment: Induction of apoptosis in human MOLM13 cells harboring FLT3 ITD mutant at 1 uM after 48 hrs by Annexin V/Sytox Green staining based flow cytometry; type: functional
Procedure, shortened: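 MOLM13, sorafenib-resistant MOLM13 and U937 cells were each exposed to compound at 1 μM for 48 h. Cells were then stained with Annexin V/Sytox Green and analysed by flow cytometry. Readout is apoptotic cells as a percentage of all cells analysed.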

[8] = Volume of distribution at steady state in iv dosed rat; type: ADME, organism-based; conditions: in vivo, read-out: Vdss; procedure, shortened: as §1
[9] = Elimination half-life in iv dosed rat; type: ADME, organism-based; conditions: in vivo, read-out: beta t1/2 (converted); procedure, shortened: as §1
[10] = Clearance in iv dosed dog; type: ADME, organism-based, Canis lupus familiaris; conditions: in vivo; procedure, shortened: as §1
[11] = Clearance in iv dosed cynomolgus monkey; type: ADME, organism-based, Macaca fascicularis; conditions: in vivo; procedure, shortened: as §1
[12] = Elimination half-life in iv dosed cynomolgus monkey; type: ADME, organism-based, Macaca fascicularis; conditions: in vivo, read-out: beta t1/2 (converted); procedure, shortened: as §1
MOLM-13 [13] = experiment: Antitumor activity against human MOLM13 cells xenografted in po dosed CrTac:NCR-Foxn1nu (NCR) nude mouse assessed as tumor growth inhibition administered qd for 8 days; type: functional
Procedure, shortened: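 Oral dosing once daily, day 5 to day 13, in NCR nude mice bearing established subcutaneous human MOLM13 AML xenografts, at 25, 50, 75 and 150 mg/kg against a vehicle group. Tumor growth inhibition read on day 14. AUC comes from terminal PK on plasma collected after the final dose.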

Mus musculus = experiment: Toxicity in CrTac:NCR-Foxn1nu (NCR) nude mouse xenografted with human MOLM13 cells assessed as body weight loss at 25 to 150 mg/kg, po administered qd for 8 days; type: organism-based, MOLM-13; design: dose 25-150 mg/kg, route oral; conditions: in vivo, 192 h
Procedure, shortened: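 Body weight tracked throughout the 8-day once-daily oral study in NCR nude mice carrying MOLM13 xenografts. Doses were 25, 50, 75 and 150 mg/kg, with a vehicle control.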

Tumour = experiment: Decrease in STAT5 phosphorylation at Tyr694 in tumor of CrTac:NCR-Foxn1nu (NCR) nude mouse xenografted with human MOLM13 cells at 50 to 150 mg/kg, po after 3 to 24 hrs; type: functional, organism-based; conditions: Neoplasm, MOLM-13
Procedure, shortened: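 MOLM13 tumor-bearing mice received a single oral dose of 50, 75 or 150 mg/kg. Tumors were harvested at 3, 6 and 24 h, and lysates were assayed for pSTAT5 and pRb. Unbound plasma levels were measured at the same time points. Results are mean ± SEM, n = 3 per group and n = 6 for vehicle.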

MOLM-13 [14] = experiment: cells; conditions: Homo sapiens
[15] = biological target: Cyclin-dependent kinase 4 (Homo sapiens, UniProt P11802); experiment: Inhibition of CDK4 in human COLO205 cells assessed as inhibition of Rb phosphorylation at Ser780 after 24 hrs
Chain of Cyclin-dependent kinase 4 (P11802 whole entry): as the sequence (P11802 whole entry, the tested form may be a part) above

- IC50 [1]: 3 nM
- IC50 [2]: 1 nM
- bioavailability [3]: 75%
- IC50 [4]: 5 nM
- Kd [5]: 4 nM
- Kd [6]: 1 nM
- Vd [8]: 1.8 L/kg
- half-life [9]: 330 min
- clearance [10]: 23.5 mL/min/kg
- clearance [11]: 23.7 mL/min/kg
- half-life [12]: 396 min
- IC50 (MOLM-13 [14]): 23 nM
- IC50 [15]: 23 nM
Compound: C[C@H]1CC[C@H](n2c3cnccc3c3cnc(Nc4ccc5c(n4)CCN(C(=O)CO)C5)nc32)CC1
- Activity (MOLM-13 [7]): 82.3%
- TGI (MOLM-13 [13]): Dose-dependent effect
- ED50 (MOLM-13 [13]; MOLM-13, po, 192 h): 22 mg/kg
- Activity (Mus musculus): 10%
- inhibition (Tumour): Active
